In ChEMBL document CHEMBL3875192, “Synthesis and binding monitoring of a new nanomolar PAMAM-based matrix metalloproteinases inhibitor (MMPIs)” (Bioorg Med Chem, 2017):
pKi: −log10 of the molar value. The source made the active and inactive calls. The calls are words filed in the database; no cut-off is given here.

What was measured:
[1] = target: 72 kDa type IV collagenase (Homo sapiens, UniProt P08253); assay: Inhibition of MMP-2 (unknown origin) assessed as inhibition of hydrolysis of Mca-Pro-Leu-Gly-Leu-Dpa-Ala-Arg-NH2 substrate by fluorimetric assay
Sequence of 72 kDa type IV collagenase (P08253 whole entry): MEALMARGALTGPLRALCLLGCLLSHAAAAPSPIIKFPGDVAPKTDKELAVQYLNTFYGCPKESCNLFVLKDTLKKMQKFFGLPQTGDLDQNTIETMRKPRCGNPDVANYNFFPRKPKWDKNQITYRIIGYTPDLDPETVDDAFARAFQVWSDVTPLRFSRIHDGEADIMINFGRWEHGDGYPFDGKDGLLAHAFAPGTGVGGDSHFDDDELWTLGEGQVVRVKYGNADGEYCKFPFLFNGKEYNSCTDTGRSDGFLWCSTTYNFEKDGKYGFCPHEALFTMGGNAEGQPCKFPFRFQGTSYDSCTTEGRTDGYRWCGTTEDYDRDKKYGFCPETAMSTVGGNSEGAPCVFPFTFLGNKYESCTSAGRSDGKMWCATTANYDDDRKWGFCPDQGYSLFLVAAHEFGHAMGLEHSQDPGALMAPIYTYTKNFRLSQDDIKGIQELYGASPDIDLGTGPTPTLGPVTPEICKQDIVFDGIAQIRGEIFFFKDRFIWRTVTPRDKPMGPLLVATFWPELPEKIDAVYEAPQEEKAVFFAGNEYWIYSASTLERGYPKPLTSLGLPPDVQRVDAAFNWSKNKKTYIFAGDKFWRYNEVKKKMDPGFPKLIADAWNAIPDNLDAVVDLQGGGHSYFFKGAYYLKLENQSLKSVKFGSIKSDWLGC

[2] = target: Collagenase 3 (Homo sapiens, UniProt P45452); assay: Inhibition of MMP-13 (unknown origin) assessed as inhibition of hydrolysis of Mca-Pro-Leu-Gly-Leu-Dpa-Ala-Arg-NH2 substrate by fluorimetric assay
[3] = target: T1, Interstitial collagenase (Homo sapiens, UniProt P03956); assay: Inhibition of MMP-1 (unknown origin) assessed as inhibition of hydrolysis of Mca-Pro-Leu-Gly-Leu-Dpa-Ala-Arg-NH2 substrate by fluorimetric assay
T1 sequence (P03956 whole entry): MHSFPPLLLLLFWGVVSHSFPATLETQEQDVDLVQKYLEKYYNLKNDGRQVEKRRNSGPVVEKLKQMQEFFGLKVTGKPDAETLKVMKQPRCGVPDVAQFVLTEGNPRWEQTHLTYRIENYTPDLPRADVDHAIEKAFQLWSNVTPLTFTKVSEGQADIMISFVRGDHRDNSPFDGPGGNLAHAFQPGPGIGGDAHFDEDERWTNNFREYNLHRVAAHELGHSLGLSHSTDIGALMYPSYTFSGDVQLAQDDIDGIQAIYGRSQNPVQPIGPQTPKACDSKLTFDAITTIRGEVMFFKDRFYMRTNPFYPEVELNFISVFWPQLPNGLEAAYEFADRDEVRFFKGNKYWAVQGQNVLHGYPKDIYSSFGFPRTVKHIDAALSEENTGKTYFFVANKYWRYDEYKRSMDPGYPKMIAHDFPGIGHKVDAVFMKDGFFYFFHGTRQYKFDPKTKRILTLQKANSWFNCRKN

[4] = target: T2, Macrophage metalloelastase (Homo sapiens, UniProt P39900); assay: Binding affinity to MMP-12 catalytic domain (unknown origin) assessed as hydrodynamic radius by dynamic light scattering method
In short: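 Samples in glass tubes sat in a thermostatic cell filled with decahydronaphthalene for refractive-index matching. Cumulant fitting of the light-scattering data gave the diffusion coefficient of the complexes, and the average hydrodynamic radius came from the Stokes–Einstein relation assuming spherical particles.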
Target sequence in this assay (P39900 106-470 limits assumed): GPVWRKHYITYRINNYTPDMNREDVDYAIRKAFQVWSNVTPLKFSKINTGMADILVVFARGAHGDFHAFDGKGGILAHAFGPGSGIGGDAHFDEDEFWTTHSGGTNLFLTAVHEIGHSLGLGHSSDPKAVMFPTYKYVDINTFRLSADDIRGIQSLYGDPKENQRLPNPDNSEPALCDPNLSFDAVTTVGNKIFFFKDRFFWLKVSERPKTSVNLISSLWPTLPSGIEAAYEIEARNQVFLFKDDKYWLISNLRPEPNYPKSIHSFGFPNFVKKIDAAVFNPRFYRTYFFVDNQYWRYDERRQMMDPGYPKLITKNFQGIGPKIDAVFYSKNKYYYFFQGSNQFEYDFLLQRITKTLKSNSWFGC

[5] = target: T2, Macrophage metalloelastase; assay: Binding affinity to 15N-enriched MMP-12 catalytic domain (unknown origin) at 0.2 mM by 2D 1H-15N HSQC NMR spectroscopy
In short: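 Ligand was added from a DMSO-d₆ solution to a final 0.2 mM with 1% DMSO-d₆. Amide NH resonances were followed by sensitivity-enhanced 2D ¹H-¹⁵N HSQC, and spectral changes were the binding read-out.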
Target sequence in this assay (P39900 106-470 limits assumed): as above

[6] = target: T3, Matrix metalloproteinase-9 (Homo sapiens, UniProt P14780); assay: Inhibition of human recombinant MMP-9 catalytic domain (112 to 445 residues) expressed in Escherichia coli assessed as inhibition of hydrolysis of Mca-Pro-Leu-Gly-Leu-Dpa-Ala-Arg-NH2 substrate by fluorimetric assay
T3 sequence (P14780 whole entry, the tested form may be a part): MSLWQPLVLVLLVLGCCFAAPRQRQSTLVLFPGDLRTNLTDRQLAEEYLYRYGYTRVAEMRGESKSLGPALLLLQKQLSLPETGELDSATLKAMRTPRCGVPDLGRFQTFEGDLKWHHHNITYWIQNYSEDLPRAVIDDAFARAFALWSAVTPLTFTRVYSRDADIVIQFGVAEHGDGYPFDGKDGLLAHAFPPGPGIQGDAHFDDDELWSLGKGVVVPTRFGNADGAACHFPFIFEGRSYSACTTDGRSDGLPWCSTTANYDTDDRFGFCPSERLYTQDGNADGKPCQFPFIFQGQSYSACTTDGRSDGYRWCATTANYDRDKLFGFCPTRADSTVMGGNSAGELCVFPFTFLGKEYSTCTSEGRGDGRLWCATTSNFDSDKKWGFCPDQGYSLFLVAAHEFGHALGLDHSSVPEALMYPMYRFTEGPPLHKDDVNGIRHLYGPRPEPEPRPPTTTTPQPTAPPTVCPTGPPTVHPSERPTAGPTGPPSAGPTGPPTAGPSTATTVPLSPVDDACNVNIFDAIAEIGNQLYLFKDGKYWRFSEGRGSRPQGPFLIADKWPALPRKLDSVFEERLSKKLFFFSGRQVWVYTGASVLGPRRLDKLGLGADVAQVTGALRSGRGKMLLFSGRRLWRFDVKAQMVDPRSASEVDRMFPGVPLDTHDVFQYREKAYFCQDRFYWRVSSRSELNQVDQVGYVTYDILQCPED
In short: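 Inhibition constant toward MMP-9 was determined fluorimetrically by monitoring hydrolysis of the quenched peptide substrate Mca-Pro-Leu-Gly-Leu-Dpa-Ala-Arg-NH₂.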

[7] = target: T2, Macrophage metalloelastase; assay: Inhibition of MMP-12 catalytic domain (unknown origin) assessed as inhibition of hydrolysis of Mca-Pro-Leu-Gly-Leu-Dpa-Ala-Arg-NH2 substrate by fluorimetric assay
Target sequence in this assay (P39900 whole entry, the tested form may be a part): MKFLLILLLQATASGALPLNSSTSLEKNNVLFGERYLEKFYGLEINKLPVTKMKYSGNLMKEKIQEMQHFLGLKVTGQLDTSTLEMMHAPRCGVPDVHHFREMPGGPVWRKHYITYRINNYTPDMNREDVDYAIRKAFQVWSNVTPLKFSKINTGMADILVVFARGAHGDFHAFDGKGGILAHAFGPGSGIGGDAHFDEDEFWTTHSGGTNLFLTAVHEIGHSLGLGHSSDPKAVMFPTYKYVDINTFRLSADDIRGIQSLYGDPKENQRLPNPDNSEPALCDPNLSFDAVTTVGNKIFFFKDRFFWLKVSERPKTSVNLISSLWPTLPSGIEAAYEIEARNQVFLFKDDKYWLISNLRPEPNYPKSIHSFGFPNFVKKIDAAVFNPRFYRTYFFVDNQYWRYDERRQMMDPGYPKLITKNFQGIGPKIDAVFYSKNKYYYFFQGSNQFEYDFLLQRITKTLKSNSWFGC

[8] = target: T4, Matrilysin (Homo sapiens, UniProt P09237); assay: Inhibition of MMP-7 (unknown origin) assessed as inhibition of hydrolysis of Mca-Pro-Leu-Gly-Leu-Dpa-Ala-Arg-NH2 substrate by fluorimetric assay
T4 sequence (P09237 whole entry): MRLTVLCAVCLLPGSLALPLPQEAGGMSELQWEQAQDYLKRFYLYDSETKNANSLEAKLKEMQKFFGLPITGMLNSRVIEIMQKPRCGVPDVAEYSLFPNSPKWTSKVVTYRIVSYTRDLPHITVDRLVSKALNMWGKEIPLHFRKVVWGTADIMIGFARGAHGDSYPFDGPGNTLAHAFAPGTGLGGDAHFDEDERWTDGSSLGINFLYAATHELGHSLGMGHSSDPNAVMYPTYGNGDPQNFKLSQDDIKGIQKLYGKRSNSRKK

[9] = target: T3, Matrix metalloproteinase-9; assay: Inhibition of MMP-9 catalytic domain (unknown origin)

## COc1ccc(S(=O)(=O)N(CCCCCNC(=O)CCCCC(=O)NCCNC(=O)CCN(CCNC(=O)OC(C)(C)C)CCC(=O)NCCNC(=O)CCCCC(=O)NCCCCCN([C@H](CO)C(=O)NO)S(=O)(=O)c2ccc(OC)cc2)[C@H](CO)C(=O)NO)cc1
[1]
  pKi: 7.80
[2]
  pKi: 7.24
[3]
  pKi: 6.84
[4]
  Activity: 3 nm
[5]
  Activity: Active
[6]
  pKi: 7.74
[7]
  pKi: 7.64
[8]
  pKi: 5.42

## COc1ccc(S(=O)(=O)N(CC(=O)NO)CC(C)C)cc1
[4]
  Activity: 2.1 nm

## COc1ccc(S(=O)(=O)N(CCNC(=O)CCCCC(=O)NCCNC(=O)CCN(CCNC(=O)OC(C)(C)C)CCC(=O)NCCNC(=O)CCCCC(=O)NCCN([C@H](CO)C(=O)NO)S(=O)(=O)c2ccc(OC)cc2)[C@H](CO)C(=O)NO)cc1
[9]
  pKi: 6.54
